# Activity calls are given as the source filed them. No cut-off for these calls is given here.
# Assays:
# [1] = biological target: Signal transducer and activator of transcription 3 (Homo sapiens) (UniProt P40763); experiment: Inhibition of STAT3 phosphorylation in human U937 cells at 10 uM after 24 hrs by Western blotting; assay type: cell-based; conditions: U-937
# Outline: (§1)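 U937 cells at 5.0 × 10⁴ cells/mL treated 24 h and lysed with phosphatase and protease inhibitors. 60 µg protein per lane run on 10% SDS–PAGE. Western blots probed with rabbit anti-phospho-STAT3 and anti-STAT3 (1:1000), then HRP anti-rabbit (1:5000), with ECL detection.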
# [2] = biological target: Signal transducer and activator of transcription 3 (Homo sapiens) (UniProt P40763); experiment: Inhibition of STAT3 phosphorylation in human U937 cells at 100 uM after 24 hrs by Western blotting; assay type: cell-based; conditions: U-937; outline: as §1
# [3] = tested on: HT-1080; experiment: Decrease of F to G actin ratio in human HT1080 cells at 100 nM after 24 hrs; assay type: functional, cell-based
# Outline: (§2)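 HT1080 cells seeded at 1.0 × 10⁴ cells/100 µL/well and treated 24 h at 37 °C. Cells fixed in 4% formaldehyde, permeabilized with cold methanol and blocked. F-actin stained with Alexa 350 phalloidin and G-actin with Alexa 488 DNase I, each 15 min at rt in the dark. Fluorescence read at ex 355/em 405 and ex 480/em 520 nm. Results are mean of n = 4; Dunnett's test against control.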
# [4] = tested on: U-937; experiment: Cytotoxicity against human U937 cells after 72 hrs by WST-8 assay; assay type: functional, cell-based; conditions: U-937, 72 h
# Outline: (§3)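 Cells seeded at 5.0 × 10³ cells/100 µL/well in RPMI-1640 and exposed to compounds for 68 h. WST-8 was then added for a further 4 h. Formazan absorbance read at 450 nm (reference 655 nm). Percent inhibition calculated and IC50 read graphically from the curve.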
# [5] = tested on: U-937; experiment: Cell cycle arrest in human U937 cells assessed as reduction of cell population at S phase at 100 nM after 24 hrs using propidium iodide staining by flow cytometry relative to control; assay type: functional; parameters: scale not given: the % may be the effect or the level left
# Outline: (§4)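 U937 cells at 5.0 × 10⁴ cells/mL treated 24 h, pelleted, fixed in ice-cold ethanol overnight at −20 °C, treated with DNase-free RNase (0.25 mg/mL) at 37 °C for 30 min, then stained with propidium iodide. DNA content read by flow cytometry, 20,000 cells per sample. G0/G1, S and G2/M fractions compared with untreated control.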
# [6] = biological target: Cofilin-1 (Homo sapiens) (UniProt P23528); experiment: Inhibition of cofilin phosphorylation in human U937 cells after 24 hrs by Western blotting; assay type: cell-based; conditions: U-937
# Sequence of Cofilin-1 (Homo sapiens) (P23528 whole entry): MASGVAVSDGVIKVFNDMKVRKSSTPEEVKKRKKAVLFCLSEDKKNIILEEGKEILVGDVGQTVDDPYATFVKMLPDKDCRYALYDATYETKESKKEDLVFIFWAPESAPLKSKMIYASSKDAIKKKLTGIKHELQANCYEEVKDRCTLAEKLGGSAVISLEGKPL
# Outline: (§5)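 U937 cells at 5.0 × 10⁴ cells/mL treated 24 h, then lysed with phosphatase and protease inhibitors. Equal protein loaded on SDS–PAGE. Blots probed 1 h with rabbit antibodies (1:1000) to phospho-cofilin, phospho-LIMK1/2, cofilin and β-actin in T-TBS. Detection with HRP anti-rabbit (1:5000) and ECL.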
# [7] = tested on: U-937; experiment: Cell cycle arrest in human U937 cells assessed as reduction of cell population at G0/G1 phase at 100 nM after 24 hrs using propidium iodide staining by flow cytometry relative to control; assay type: functional; parameters: scale not given: the % may be the effect or the level left; outline: as §4
# [8] = tested on: HL-60; experiment: Cytotoxicity against human HL60 cells after 72 hrs by WST-8 assay; assay type: functional, cell-based; conditions: HL-60, 72 h; outline: as §3
# [9] = biological target: T1, LIM domain kinase 1/2 (Homo sapiens) (UniProt P53671+P53667); experiment: Inhibition of LIMK1/2 phosphorylation in human U937 cells at 0.1 to 100 nM after 24 hrs by Western blotting; assay type: cell-based; conditions: U-937; outline: as §5
# T1 sequence (P53667 whole entry, looked up, the tested form may be a part): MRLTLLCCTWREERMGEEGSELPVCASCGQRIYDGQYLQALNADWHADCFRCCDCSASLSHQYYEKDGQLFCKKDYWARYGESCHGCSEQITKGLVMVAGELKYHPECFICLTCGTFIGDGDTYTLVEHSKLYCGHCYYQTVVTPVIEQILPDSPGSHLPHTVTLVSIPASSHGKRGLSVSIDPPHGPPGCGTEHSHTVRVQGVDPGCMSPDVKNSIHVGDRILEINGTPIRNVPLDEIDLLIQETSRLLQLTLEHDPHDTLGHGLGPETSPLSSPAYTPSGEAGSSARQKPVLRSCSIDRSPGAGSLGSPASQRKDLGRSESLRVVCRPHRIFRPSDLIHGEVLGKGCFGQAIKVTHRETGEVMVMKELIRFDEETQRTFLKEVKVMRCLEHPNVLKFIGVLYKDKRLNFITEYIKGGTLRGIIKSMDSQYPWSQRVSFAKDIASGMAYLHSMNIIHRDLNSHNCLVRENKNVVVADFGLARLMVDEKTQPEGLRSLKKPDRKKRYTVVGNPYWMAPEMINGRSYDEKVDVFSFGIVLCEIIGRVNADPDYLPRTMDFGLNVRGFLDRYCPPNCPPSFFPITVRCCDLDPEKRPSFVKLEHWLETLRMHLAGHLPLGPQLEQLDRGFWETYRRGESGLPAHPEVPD
# T1 sequence (P53671 whole entry, looked up, the tested form may be a part): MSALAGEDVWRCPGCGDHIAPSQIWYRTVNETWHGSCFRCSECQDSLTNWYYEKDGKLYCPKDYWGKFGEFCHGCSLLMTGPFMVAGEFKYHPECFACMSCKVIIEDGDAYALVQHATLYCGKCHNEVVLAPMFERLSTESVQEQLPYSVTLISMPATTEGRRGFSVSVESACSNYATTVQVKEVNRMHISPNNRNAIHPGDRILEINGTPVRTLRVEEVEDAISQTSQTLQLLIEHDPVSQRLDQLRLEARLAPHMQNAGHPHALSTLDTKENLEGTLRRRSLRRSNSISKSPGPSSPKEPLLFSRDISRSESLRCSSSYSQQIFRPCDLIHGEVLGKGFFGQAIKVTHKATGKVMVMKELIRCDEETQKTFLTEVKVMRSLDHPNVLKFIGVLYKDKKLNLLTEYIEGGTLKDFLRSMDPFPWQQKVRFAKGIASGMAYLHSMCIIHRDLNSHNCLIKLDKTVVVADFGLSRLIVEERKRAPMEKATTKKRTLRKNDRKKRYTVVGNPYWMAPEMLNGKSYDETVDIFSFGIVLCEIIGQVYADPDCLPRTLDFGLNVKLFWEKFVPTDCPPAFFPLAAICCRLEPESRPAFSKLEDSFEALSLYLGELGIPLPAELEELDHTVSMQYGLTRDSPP
# [10] = tested on: HT-1080; experiment: Cytotoxicity against human HT1080 cells after 72 hrs by WST-8 assay; assay type: functional, cell-based; conditions: HT-1080, 72 h; outline: as §3
# [11] = tested on: U-937; experiment: Cell cycle arrest in human U937 cells assessed as increase of cell population at G2/M phase at 100 nM after 24 hrs using propidium iodide staining by flow cytometry relative to control; assay type: functional; outline: as §4
# [12] = tested on: HT-1080; experiment: Decrease of F to G actin ratio in human HT1080 cells at 1000 nM after 24 hrs; assay type: functional, cell-based; outline: as §2
# [13] = biological target: T1, LIM domain kinase 1/2 (Homo sapiens); experiment: Inhibition of LIMK1/2 phosphorylation in human U937 cells at 0.1 to 1000 nM after 24 hrs by Western blotting; assay type: cell-based; conditions: U-937; outline: as §5
# Sequence of Signal transducer and activator of transcription 3 (Homo sapiens) (P40763 whole entry): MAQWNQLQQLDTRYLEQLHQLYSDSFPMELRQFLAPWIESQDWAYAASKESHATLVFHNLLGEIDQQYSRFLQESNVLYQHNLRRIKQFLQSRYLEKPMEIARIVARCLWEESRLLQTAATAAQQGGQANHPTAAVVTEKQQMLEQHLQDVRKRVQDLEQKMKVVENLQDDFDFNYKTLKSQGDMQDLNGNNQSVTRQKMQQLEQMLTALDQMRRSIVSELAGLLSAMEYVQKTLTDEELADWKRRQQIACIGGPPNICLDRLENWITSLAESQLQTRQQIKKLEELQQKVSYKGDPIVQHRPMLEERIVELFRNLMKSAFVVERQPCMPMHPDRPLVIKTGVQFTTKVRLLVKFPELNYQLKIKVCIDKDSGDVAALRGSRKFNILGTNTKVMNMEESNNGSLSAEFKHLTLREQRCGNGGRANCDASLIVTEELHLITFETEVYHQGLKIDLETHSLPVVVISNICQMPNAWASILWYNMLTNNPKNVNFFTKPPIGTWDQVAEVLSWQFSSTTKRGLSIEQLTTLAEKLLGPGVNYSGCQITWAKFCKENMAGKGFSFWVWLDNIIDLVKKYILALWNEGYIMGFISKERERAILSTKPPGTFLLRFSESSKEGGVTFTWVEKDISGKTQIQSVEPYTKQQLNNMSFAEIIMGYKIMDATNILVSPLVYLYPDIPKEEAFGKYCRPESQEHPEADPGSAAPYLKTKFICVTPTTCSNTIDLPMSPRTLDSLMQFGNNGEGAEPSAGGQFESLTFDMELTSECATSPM
Structure (SMILES),Activity [1],Activity [2],Activity [3],IC50 [4] [µM],Activity [5] [%],Activity [6],Activity [7] [%],IC50 [8] [µM],Activity [9],IC50 [10] [µM],Activity [11] [%],Activity [12],Activity [13]
CC(=O)OC(C)(C)/C=C/C(=O)[C@](C)(O)[C@H]1[C@H](O)C[C@@]2(C)[C@@H]3CC=C4[C@H](C[C@H](O)C(=O)C4(C)C)[C@]3(C)C(=O)C[C@]12C,inactive,Active,,,,,,,,,,,
CC(=O)OC(C)(C)/C=C/C(=O)[C@](C)(O)[C@H]1[C@H](O)C[C@@]2(C)[C@@H]3CC=C4[C@@H](C=C(O)C(=O)C4(C)C)[C@]3(C)C(=O)C[C@]12C [CUCURBITACIN E],inactive,,Active,0.016,28.1,Dose-dependent effect,37.7,0.018,inactive,0.04,34.2,,
CC(C)(O)/C=C/C(=O)[C@](C)(O)[C@H]1[C@H](O)C[C@@]2(C)[C@@H]3CC=C4[C@@H](C=C(O)C(=O)C4(C)C)[C@]3(C)C(=O)C[C@]12C [CUCURBITACIN I],,,,,,Dose-dependent effect,,,inactive,,,Active,inactive
